Results published in ChEMBL document CHEMBL4118021, “Studies of TAK1-centered polypharmacology with novel covalent TAK1 inhibitors” (Bioorg Med Chem, 2017).
One block for each compound: values may come before it. Active and inactive are the calls of the source. The calls are words filed in the database; no cut-off is given here.

What was measured:
[1] = target: Membrane-associated progesterone receptor component 1 (Homo sapiens) (UniProt O00264); assay: Binding affinity to PGRMC1 in human NCI-H23 cells at 1 uM by mass spectrometry based pull down assay; assay type: cell-based
Sequence of Membrane-associated progesterone receptor component 1 (Homo sapiens) (O00264 whole entry): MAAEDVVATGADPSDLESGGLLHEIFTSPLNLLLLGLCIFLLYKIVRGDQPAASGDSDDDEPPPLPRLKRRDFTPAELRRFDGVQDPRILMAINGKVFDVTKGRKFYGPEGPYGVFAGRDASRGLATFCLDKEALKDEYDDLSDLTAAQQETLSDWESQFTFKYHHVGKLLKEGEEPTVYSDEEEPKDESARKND

[2] = target: Tropomyosin alpha-3 chain (Homo sapiens) (UniProt P06753); assay: Binding affinity to TPM3 in human NCI-H23 cells at 1 uM by mass spectrometry based pull down assay; assay type: cell-based
Sequence of Tropomyosin alpha-3 chain (Homo sapiens) (P06753 whole entry): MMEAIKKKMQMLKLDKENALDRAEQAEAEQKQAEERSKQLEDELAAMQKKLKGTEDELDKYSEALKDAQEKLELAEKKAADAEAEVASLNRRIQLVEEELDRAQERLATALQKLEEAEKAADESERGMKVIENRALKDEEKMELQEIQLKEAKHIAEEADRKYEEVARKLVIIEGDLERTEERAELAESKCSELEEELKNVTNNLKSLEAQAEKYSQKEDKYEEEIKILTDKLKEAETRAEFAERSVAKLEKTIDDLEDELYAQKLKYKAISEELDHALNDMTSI

[3] = target: Y-box-binding protein 1 (Homo sapiens) (UniProt P67809); assay: Binding affinity to YBX1 in human NCI-H358 cells at 1 uM by mass spectrometry based pull down assay; assay type: cell-based
[4] = target: Histone H3.2 (Homo sapiens) (UniProt Q71DI3); assay: Binding affinity to HIST2H3A in human NCI-H23 cells at 1 uM by mass spectrometry based pull down assay; assay type: cell-based
[5] = target: T1, Dual specificity mitogen-activated protein kinase kinase 5 (Homo sapiens) (UniProt Q13163); assay: Binding affinity to MAP2K5 in human NCI-H358 cells at 1 uM by mass spectrometry based pull down assay; assay type: cell-based
T1 sequence (whole entry): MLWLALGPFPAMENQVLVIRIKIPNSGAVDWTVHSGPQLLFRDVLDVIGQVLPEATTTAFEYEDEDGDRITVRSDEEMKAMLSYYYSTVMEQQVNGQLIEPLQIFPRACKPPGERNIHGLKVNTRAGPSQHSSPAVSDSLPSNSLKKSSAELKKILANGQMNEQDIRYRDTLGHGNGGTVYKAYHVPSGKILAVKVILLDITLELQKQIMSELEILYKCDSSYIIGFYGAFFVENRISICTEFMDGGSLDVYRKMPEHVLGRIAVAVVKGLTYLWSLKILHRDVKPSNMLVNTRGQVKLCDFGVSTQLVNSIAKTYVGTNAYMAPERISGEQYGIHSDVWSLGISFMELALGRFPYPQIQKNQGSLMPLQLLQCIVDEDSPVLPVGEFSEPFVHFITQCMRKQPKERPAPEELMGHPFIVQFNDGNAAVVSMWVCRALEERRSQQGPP

[6] = target: Splicing factor 3B subunit 3 (Homo sapiens) (UniProt Q15393); assay: Binding affinity to SF3B3 in human NCI-H358 cells at 1 uM by mass spectrometry based pull down assay; assay type: cell-based
[7] = target: T2, 80S Ribosome (Homo sapiens) (UniProt P08865+P42677+P62753+P15880+P23396+P61247+P62701+P22090+P46782+P62081+P62241+P46781+P46783+P62280+P25398+P62277+P62263+P62841+P62244+P62249+P08708+P62269+P39019+P60866+P63220+P62266+P62847+P62851+P62854+P62979+P62857+P62273+P62861+P39023+P36578+P46777+Q02878+P18124+P62424+P62917+P32969+P27635+P62906+P62913+P30050+P26373+P40429+P50914+P61313+P18621+Q07020+Q02543+P84098+P46778+P35268+P62829+P62750+P83731+P61254+P61353+P46776+P46779+P47914+P62888+P62899+P62910+P49207+P42766+P18077+Q9Y3U8+P83881+P61927+P61513+P63173+P62891+P62945+P05388+P05386); assay: Binding affinity to RPS23 in human NCI-H23 cells at 1 uM by mass spectrometry based pull down assay; assay type: cell-based
[8] = target: Tensin-3 (Homo sapiens) (UniProt Q68CZ2); assay: Binding affinity to TNS3 in human NCI-H358 cells at 1 uM by mass spectrometry based pull down assay; assay type: cell-based
Sequence of Tensin-3 (Homo sapiens) (Q68CZ2 whole entry): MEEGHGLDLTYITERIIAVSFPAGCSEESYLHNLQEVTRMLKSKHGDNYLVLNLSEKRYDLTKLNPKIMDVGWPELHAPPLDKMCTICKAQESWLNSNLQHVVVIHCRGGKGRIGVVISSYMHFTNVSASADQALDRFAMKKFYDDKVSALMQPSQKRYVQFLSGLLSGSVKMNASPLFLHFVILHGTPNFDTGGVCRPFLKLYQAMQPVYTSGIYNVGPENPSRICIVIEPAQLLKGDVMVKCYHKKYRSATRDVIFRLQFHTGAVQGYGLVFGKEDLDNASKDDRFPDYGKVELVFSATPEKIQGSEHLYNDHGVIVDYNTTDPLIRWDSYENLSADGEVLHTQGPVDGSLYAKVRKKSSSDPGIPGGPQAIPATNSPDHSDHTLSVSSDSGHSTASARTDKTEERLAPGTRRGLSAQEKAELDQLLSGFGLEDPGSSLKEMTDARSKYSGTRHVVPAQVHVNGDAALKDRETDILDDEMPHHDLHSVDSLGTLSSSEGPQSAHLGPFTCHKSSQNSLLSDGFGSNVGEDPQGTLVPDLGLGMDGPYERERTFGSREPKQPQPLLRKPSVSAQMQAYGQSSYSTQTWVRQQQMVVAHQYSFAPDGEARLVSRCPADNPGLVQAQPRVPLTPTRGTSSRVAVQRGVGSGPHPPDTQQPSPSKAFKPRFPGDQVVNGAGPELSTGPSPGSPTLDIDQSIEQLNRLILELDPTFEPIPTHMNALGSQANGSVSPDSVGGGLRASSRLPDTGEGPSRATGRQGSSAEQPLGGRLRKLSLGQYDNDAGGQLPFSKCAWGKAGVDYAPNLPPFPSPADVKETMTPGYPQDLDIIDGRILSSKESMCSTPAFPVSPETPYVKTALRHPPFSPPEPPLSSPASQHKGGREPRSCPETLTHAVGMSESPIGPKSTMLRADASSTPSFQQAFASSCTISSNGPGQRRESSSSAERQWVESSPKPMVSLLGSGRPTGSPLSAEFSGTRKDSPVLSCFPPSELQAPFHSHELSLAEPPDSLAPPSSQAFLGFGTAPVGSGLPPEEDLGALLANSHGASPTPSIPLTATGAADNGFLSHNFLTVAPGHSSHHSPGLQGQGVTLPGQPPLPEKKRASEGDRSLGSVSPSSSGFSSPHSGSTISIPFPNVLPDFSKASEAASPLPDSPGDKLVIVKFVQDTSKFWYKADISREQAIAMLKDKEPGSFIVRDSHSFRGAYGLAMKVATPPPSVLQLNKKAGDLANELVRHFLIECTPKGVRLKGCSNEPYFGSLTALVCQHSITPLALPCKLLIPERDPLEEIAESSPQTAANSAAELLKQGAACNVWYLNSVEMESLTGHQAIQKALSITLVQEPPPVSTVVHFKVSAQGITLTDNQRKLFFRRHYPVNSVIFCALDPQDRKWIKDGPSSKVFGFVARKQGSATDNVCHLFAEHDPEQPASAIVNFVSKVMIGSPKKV

[9] = target: Trifunctional purine biosynthetic protein adenosine-3 (Homo sapiens) (UniProt P22102); assay: Binding affinity to GART in human NCI-H23 cells at 1 uM by mass spectrometry based pull down assay; assay type: cell-based
Sequence of Trifunctional purine biosynthetic protein adenosine-3 (Homo sapiens) (P22102 whole entry): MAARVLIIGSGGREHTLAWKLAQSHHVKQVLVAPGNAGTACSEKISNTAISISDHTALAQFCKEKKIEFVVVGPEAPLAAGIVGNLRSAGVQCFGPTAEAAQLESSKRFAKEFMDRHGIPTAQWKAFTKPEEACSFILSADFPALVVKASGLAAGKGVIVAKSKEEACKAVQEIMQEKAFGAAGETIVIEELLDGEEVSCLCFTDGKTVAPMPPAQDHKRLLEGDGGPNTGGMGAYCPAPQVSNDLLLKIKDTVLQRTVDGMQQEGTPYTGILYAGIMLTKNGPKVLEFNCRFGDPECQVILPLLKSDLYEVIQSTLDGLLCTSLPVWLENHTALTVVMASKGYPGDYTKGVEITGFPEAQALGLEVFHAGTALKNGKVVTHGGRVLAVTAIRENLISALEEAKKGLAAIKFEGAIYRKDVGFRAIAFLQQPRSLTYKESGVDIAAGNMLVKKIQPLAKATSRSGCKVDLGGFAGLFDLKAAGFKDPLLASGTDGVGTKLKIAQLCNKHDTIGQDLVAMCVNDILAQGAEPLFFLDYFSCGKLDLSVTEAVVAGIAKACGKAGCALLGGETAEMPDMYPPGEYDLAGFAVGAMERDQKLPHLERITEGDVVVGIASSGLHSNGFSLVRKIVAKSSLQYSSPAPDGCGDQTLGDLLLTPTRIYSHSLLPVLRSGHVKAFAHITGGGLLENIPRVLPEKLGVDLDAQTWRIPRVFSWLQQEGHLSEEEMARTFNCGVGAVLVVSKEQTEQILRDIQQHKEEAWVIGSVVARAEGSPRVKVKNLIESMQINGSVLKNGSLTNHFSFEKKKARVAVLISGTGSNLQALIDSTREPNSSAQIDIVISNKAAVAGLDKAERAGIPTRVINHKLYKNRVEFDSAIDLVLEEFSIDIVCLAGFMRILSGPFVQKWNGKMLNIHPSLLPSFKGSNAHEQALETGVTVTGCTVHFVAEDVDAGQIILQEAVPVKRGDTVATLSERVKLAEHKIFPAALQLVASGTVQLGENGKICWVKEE

[10] = target: Trifunctional enzyme subunit alpha, mitochondrial (Homo sapiens) (UniProt P40939); assay: Binding affinity to HADHA in human NCI-H23 cells at 1 uM by mass spectrometry based pull down assay; assay type: cell-based
Sequence of Trifunctional enzyme subunit alpha, mitochondrial (Homo sapiens) (P40939 whole entry): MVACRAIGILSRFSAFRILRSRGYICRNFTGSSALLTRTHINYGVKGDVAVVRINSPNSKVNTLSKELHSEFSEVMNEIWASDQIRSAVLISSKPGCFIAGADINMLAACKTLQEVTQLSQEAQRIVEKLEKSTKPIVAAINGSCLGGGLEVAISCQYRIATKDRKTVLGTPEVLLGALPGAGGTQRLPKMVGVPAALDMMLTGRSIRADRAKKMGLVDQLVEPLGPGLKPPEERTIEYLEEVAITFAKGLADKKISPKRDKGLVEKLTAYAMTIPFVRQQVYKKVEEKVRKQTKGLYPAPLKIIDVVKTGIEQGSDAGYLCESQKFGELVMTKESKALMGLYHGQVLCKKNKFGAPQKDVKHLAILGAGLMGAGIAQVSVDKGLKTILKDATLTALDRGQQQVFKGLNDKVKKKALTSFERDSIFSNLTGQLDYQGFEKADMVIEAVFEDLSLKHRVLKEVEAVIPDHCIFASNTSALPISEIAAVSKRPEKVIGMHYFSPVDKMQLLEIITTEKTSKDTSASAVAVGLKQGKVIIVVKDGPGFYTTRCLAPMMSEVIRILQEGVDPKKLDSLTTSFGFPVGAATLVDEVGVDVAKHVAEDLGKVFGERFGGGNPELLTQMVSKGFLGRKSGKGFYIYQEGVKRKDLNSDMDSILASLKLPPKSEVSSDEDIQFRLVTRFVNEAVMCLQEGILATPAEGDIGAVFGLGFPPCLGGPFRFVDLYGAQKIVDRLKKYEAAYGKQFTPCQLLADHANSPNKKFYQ

[11] = target: Small ribosomal subunit protein mS29 (Homo sapiens) (UniProt P51398); assay: Binding affinity to DAP3 in human NCI-H23 cells at 1 uM by mass spectrometry based pull down assay; assay type: cell-based
[12] = target: T2, 80S Ribosome (Homo sapiens); assay: Binding affinity to RPS2 in human NCI-H358 cells at 1 uM by mass spectrometry based pull down assay; assay type: cell-based
[13] = target: Constitutive coactivator of PPAR-gamma-like protein 1 (Homo sapiens) (UniProt Q9NZB2); assay: Binding affinity to FAM120A in human NCI-H358 cells at 1 uM by mass spectrometry based pull down assay; assay type: cell-based
Sequence of Constitutive coactivator of PPAR-gamma-like protein 1 (Homo sapiens) (Q9NZB2 whole entry): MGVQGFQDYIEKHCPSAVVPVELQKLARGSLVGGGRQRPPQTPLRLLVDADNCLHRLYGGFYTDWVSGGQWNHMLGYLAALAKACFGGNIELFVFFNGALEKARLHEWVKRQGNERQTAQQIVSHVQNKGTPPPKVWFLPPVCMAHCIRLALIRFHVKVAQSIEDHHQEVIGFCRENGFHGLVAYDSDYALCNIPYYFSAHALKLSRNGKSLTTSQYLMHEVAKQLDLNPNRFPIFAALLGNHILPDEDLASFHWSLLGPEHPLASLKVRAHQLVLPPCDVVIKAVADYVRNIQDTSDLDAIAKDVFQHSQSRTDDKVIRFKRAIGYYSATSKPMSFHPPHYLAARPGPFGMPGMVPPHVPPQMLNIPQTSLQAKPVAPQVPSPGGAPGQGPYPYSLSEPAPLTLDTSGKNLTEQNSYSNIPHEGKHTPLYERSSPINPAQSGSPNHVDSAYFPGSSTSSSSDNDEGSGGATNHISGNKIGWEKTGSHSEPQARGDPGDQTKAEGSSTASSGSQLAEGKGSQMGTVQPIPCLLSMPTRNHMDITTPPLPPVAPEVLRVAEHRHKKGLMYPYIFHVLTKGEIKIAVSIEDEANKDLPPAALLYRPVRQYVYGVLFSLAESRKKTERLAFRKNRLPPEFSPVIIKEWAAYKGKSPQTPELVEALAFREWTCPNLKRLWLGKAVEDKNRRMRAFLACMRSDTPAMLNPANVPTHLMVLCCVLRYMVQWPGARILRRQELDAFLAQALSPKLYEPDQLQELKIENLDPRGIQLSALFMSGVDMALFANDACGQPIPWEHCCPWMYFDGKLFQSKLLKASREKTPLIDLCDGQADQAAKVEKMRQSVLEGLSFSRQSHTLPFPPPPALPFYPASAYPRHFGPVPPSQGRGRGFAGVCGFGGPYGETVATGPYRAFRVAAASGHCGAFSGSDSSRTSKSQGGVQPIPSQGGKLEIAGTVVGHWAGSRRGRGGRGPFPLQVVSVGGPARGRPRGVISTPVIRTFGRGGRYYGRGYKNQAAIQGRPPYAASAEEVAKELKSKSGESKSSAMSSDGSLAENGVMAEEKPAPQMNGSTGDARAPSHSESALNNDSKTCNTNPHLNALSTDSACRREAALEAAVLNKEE

[14] = target: Tyrosine-protein kinase receptor UFO (Homo sapiens) (UniProt P30530); assay: Inhibition of AXL in human SKCO1 cells at 1 uM after 4 hrs using biotin labeled NCMLNENMSVCVADFGLSKK probe by mass-spectrometric analysis relative to control; assay type: cell-based
[15] = target: T1, Dual specificity mitogen-activated protein kinase kinase 5 (Homo sapiens); assay: Inhibition of human MEK5 (98 to 448 residues) expressed in mammalian expression system assessed as enzyme activity at 1 uM by KINOMEScan assay relative to control; set-up: scale not given: the % may be the effect or the level left
Method in brief: (§1)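 In vitro ATP-site competition binding assay across a panel of 456 kinases, with compound tested at 1 and 10 μM.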

[16] = target: T3, Dual specificity mitogen-activated protein kinase kinase 4 (Homo sapiens) (UniProt P45985); assay: Inhibition of human MEK4 (84 to 399 residues) expressed in mammalian expression system assessed as enzyme activity at 10 uM by KINOMEScan assay relative to control; set-up: scale not given: the % may be the effect or the level left; method in brief: as §1
T3 sequence (whole entry): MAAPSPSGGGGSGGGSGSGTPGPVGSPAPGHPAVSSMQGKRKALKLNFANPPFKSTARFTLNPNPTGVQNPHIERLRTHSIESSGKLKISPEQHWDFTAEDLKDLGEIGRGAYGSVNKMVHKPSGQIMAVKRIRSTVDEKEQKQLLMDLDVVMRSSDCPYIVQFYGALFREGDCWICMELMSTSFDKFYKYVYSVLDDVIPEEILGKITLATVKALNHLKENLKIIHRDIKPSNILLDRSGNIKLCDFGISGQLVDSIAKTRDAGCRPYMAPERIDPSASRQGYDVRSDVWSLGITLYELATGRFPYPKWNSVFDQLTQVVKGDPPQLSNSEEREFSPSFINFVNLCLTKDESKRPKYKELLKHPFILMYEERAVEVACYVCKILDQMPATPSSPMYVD

[17] = target: T3, Dual specificity mitogen-activated protein kinase kinase 4 (Homo sapiens); assay: Inhibition of human MEK4 (84 to 399 residues) expressed in mammalian expression system assessed as enzyme activity at 1 uM by KINOMEScan assay relative to control; set-up: scale not given: the % may be the effect or the level left; method in brief: as §1

- Activity [1]: Active
- Activity [2]: Active
- Activity [3]: Active
- Activity [4]: Active
- Activity [5]: Active
- Activity [6]: Active
- Activity [7]: Active
- Activity [8]: Active
- Activity [9]: Active
- Activity [10]: Active
- Activity [11]: Active
- Activity [12]: Active
- Activity [13]: Active
Compound: C=CC(=O)Nc1ccccc1Nc1nc(Nc2ccc(N3CCN(CCOCCOCCOCCNC(=O)CCCC[C@@H]4SC[C@@H]5NC(=O)N[C@@H]54)CC3)cc2)ncc1Cl

Compound: C=CC(=O)Nc1ccccc1Nc1nc(Nc2ccc(N3CCN(C)CC3)cc2)ncc1Cl
- inhibition [14]: 27.2%

Compound: COc1cc(O)c2c(c1)/C=C/C[C@H](O)[C@H](O)C(=O)/C=C\C[C@H](C)OC2=O
- Activity [15]: 0.2%
- Activity [16]: 0.35%
- Activity [17]: 19%
